The nature of data set [1]: AUC (0 to 24 hrs) in Sprague-Dawley rat at 70 umol/kg, po qd administered for 7 days measured on day 7. The class given is ADME, organism-based. Details: time < 24 hr, dose 70 umol/kg, route oral. To be noted: plasma. The method in brief:
(§1)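 Toxicity study 2: 2 female satellite rats per dose group. Dosing was once daily by oral gavage (10 ml/kg) for 7 days. Tail-vein EDTA blood was taken at 2, 4, 6, 7 and 24 h on day 1 and on day 7, then chilled and centrifuged to plasma. Parent and M1 were quantified by LC-MS/MS, with M1 measured in negative electrospray mode.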

A short description of data set [2]: AUC (0 to 24 hrs) in Wistar Hannover rat at 70 umol/kg, po qd measured on day 1. To be noted: plasma.
Data set [3] has as its system Rattus norvegicus. As to the kind of experiment: Toxicity in Wistar Hannover rat kidney assessed as pathophysiological changes at 70 to 500 umol/kg, po qd administered for 7 days measured on day 7. To be noted: in vivo, 168 h.
Data set [4] deals with Rattus norvegicus. The experiment in a line: Toxicity in Wistar Hannover rat kidney assessed as increase in plasma urea level at >= 500 to 1000 umol/kg, po qd administered for 7 days measured on day 7. It is filed as organism-based. As to conditions: in vivo, 168 h. In a few lines:
(§2)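 Wistar Hannover rats, about 8 weeks old, were acclimatized about 2 weeks and randomized by body weight. Dosing was by oral gavage (10 ml/kg) once daily for 7 days, with vehicle controls. At the end of dosing, plasma (lithium heparin) was taken from the orbital plexus under isoflurane/oxygen anaesthesia, and urea and creatinine were measured.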

The subject of data set [5] is Rattus norvegicus. The experiment in a line: Toxicity in Wistar Hannover rat kidney assessed as crystals in urine at 76 to 230 umol/kg, po qd administered for 7 days measured on day 7 by hematoxylin/eosin staining-based light microscopic analysis. It is filed as organism-based. As to conditions: in vivo, 168 h.
Data set [6] can be described thus: AUC (0 to 24 hrs) in Sprague-Dawley rat at 200 umol/kg, po qd administered for 7 days measured on day 7. To be noted: plasma. Further details: dose 200 umol/kg, time < 24 hr, route oral. It is filed as ADME, organism-based. In a few lines: as §1
Data set [7] can be described thus: Cmax in Sprague-Dawley rat at 70 umol/kg, po qd administered for 7 days measured on day 7. The class given is ADME, organism-based. Further details: dose 70 umol/kg, route oral. As to conditions: in vivo. The method in brief: as §1
Data set [8] deals with Rattus norvegicus. The experiment in a line: Toxicity in Wistar Hannover rat kidney assessed as increase in plasma creatinine level at >= 500 to 1000 umol/kg, po qd administered for 7 days measured on day 7. As to conditions: in vivo, 168 h. It is filed as organism-based. The method in brief:
as §2

The nature of data set [9]: Cmax in Wistar Hannover rat at 200 umol/kg, po qd measured on day 1. To be noted: in vivo.
Data set [10] in a line: Drug metabolism in Sprague-Dawley rat hepatocytes assessed as amide hydrolysis at 1 to 10 uM by LC-MS analysis. It is filed as ADME, cell-based, Hepatocyte. The method in brief:
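Hepatocytes at 1 × 10^6 cells/ml in William's medium incubated at 37°C with gentle shaking under 5% CO2. Substrate was at […]. Metabolites were analysed by LC-MS.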

Data set [11] can be described thus: Cmax in Wistar Hannover rat at 70 umol/kg, po qd measured on day 1. As to conditions: in vivo.
Data set [12] in a line: AUC (0 to 24 hrs) in Wistar Hannover rat at 200 umol/kg, po qd measured on day 1. To be noted: plasma.
Data set [13] in a line: Cmax in Sprague-Dawley rat at 200 umol/kg, po qd administered for 7 days measured on day 7. It is filed as ADME, organism-based. Further details: dose 200 umol/kg, route oral. To be noted: in vivo. In a few lines: as §1
The test system of data set [14] is Rattus norvegicus. The experiment in a line: Toxicity in Wistar Hannover rat kidney assessed as crystals in urine at 500 to 2000 umol/kg, po qd administered for 7 days measured on day 7. It is filed as organism-based. As to conditions: in vivo, 168 h.
The nature of data set [15]: Cmax in Sprague-Dawley rat at 500 umol/kg, po qd administered for 7 days measured on day 7. The class given is ADME, organism-based. Details: dose 500 umol/kg, route oral. To be noted: in vivo. In a few lines:
as §1

The nature of data set [16]: Cmax in Wistar Hannover rat at 2000 umol/kg, po qd measured on day 1. To be noted: in vivo.
Data set [17] deals with Rattus norvegicus. The experiment in a line: Toxicity in Wistar Hannover rat kidney assessed as histopathogical changes at 500 to 2000 umol/kg, po qd administered for 7 days measured on day 8 by hematoxylin/eosin staining-based light microscopic analysis. As to conditions: in vivo, 168 h. It is filed as organism-based. In a few lines:
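Wistar Hannover rats, about 8 weeks old, were gavaged once daily (10 ml/kg) for 7 days. One day after the last dose they were killed by carotid exsanguination under isoflurane/oxygen. Kidneys were fixed in buffered formalin, embedded in paraffin, sectioned, stained with hematoxylin and eosin, and examined by light microscopy.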

A short description of data set [18]: Cmax in Sprague-Dawley rat at 2000 umol/kg, po qd administered for 7 days measured on day 7. Details: dose 2000 umol/kg, route oral. It is filed as ADME, organism-based. As to conditions: in vivo. In a few lines: as §1
The subject of data set [19] is Rattus norvegicus. The experiment in a line: Toxicity in Wistar Hannover rat kidney assessed as increase in plasma creatinine level at 500 to 2000 umol/kg, po qd administered for 7 days measured on day 7. The class given is organism-based. To be noted: in vivo, 168 h. In a few lines:
as §2

In data set [20] the test system is Rattus norvegicus. The experiment in a line: Drug level in Wistar Hannover rat treated with [14C]-AZ'7847 at 500 umol/kg, po qd administered for 7 days measured on day 7 by radio monitoring method. It is filed as ADME, organism-based. As to conditions: in vivo, 168 h.
Data set [21] can be described thus: AUC (0 to 24 hrs) in Sprague-Dawley rat at 500 umol/kg, po qd administered for 7 days measured on day 7. It is filed as ADME, organism-based. Details: dose 500 umol/kg, time < 24 hr, route oral. As to conditions: plasma. In a few lines:
as §1

Data set [22] can be described thus: AUC (0 to 24 hrs) in Wistar Hannover rat at 500 umol/kg, po qd measured on day 1. As to conditions: plasma.
Data set [23] can be described thus: Solubility in rat urine at pH 7 after 5 hrs. It is filed as physicochemical. The method in brief:
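Samples in rat urine at pH 7.0 were incubated at 37°C for 5 hours. They were analysed by HPLC on a C18 column with photodiode array and single mass detection.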

Data set [24] is described as follows: AUC (0 to 24 hrs) in Sprague-Dawley rat at 2000 umol/kg, po qd administered for 7 days measured on day 7. It is filed as ADME, organism-based. Details: time < 24 hr, dose 2000 umol/kg, route oral. As to conditions: plasma. The method in brief: as §1
Data set [25] can be described thus: Cmax in Wistar Hannover rat at 500 umol/kg, po qd measured on day 1. As to conditions: in vivo.
Data set [26] is described as follows: AUC (0 to 24 hrs) in Wistar Hannover rat at 2000 umol/kg, po qd measured on day 1. To be noted: plasma.
Data set [27] deals with Rattus norvegicus. The experiment in a line: Toxicity in Wistar Hannover rat kidney assessed as increase in plasma urea level at 500 to 2000 umol/kg, po qd administered for 7 days measured on day 7. It is filed as organism-based. To be noted: in vivo, 168 h. In a few lines:
as §2

Data set [28] is described as follows: AUC (0 to 24 hrs) in Sprague-Dawley rat at 170 umol/kg, po qd administered for 7 days measured on day 7. The class given is ADME, organism-based. Details: time < 24 hr, dose 170 umol/kg, route oral. To be noted: plasma. In a few lines:
as §1

Data set [29] concerns Rattus norvegicus. The experiment in a line: Toxicity in Wistar Hannover rat kidney assessed as crystals in urine at 500 umol/kg, po qd administered for 7 days measured on day 7. The class given is organism-based. As to conditions: in vivo, 168 h.
The nature of data set [30]: Cmax in Wistar Hannover rat at 170 umol/kg, po qd measured on day 1. To be noted: in vivo.
A short description of data set [31]: Cmax in Sprague-Dawley rat at 170 umol/kg, po qd administered for 7 days measured on day 7. As to conditions: in vivo. The class given is ADME, organism-based. Details: dose 170 umol/kg, route oral. The method in brief: as §1
The nature of data set [32]: AUC (0 to 24 hrs) in Wistar Hannover rat at 170 umol/kg, po qd measured on day 1. As to conditions: plasma.
The next data set concerns the target T1, Prostaglandin E synthase (Homo sapiens, UniProt O14684).
T1 sequence (O14684 whole entry): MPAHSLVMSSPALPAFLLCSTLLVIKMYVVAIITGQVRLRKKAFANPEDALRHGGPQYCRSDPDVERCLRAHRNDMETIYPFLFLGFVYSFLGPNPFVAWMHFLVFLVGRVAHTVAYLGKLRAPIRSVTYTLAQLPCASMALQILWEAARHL
As to the kind of experiment: Inhibition of human mPGES-1 by whole blood assay.

Values after ≈ are worked out from the molar mass of the structure shown.

What is called AUC is concentration integrated over time. Low values mean less exposure, high ones more exposure. As a reminder, the AUC(0-t) is the area under the concentration-time curve up to a stated or last time point. As a reminder, the Cmax is the peak of the concentration-time curve. Turning to `COc1cc(C(=O)NS(=O)(=O)c2ccccc2S(N)(=O)=O)ccc1C#CC1CC1`, the results for the exposure (AUC) at 24 h in data set [1] and in data set [6] were 550 µM·h and 1070 µM·h, respectively. Besides, the AUC(0-t) at 24 h in [2] was determined as 610 µM·h; in data set [12], 970 µM·h. Besides, the Activity result in the data set with Rattus norvegicus [3], in the data set on Rattus norvegicus [4], in the data set on Rattus norvegicus [5] and with Rattus norvegicus [8] was “Non-toxic” each time. Besides, the Cmax stood at 50 µM in data set [7], 90 µM in data set [9], 50 µM in data set [11] and 110 µM in data set [13]. Besides, the Drug metabolism entry in [10] is reported as “metabolite_not_detected”.
For orientation: solubility means how much of the substance goes into solution per volume. A high value points to much dissolved substance. With `NS(=O)(=O)c1ccccc1S(N)(=O)=O`, the Activity entry in the data set on Rattus norvegicus [14] is recorded as “Toxic”; in the data set on Rattus norvegicus [17], “Non-toxic”; in the data set on Rattus norvegicus [19], “Non-toxic”; with Rattus norvegicus [27] it was “Non-toxic”. For the same molecule, the Cmax is 70 µM in data set [15], 66 µM in data set [16], 80 µM in data set [18] and 57 µM in data set [25]. Moreover, the Drug metabolism result in the data set with Rattus norvegicus [20] is “metabolite_detected”. The AUC at 24 h was found to be 1300 µM·h in [21] and 1250 µM·h in data set [24]. In addition, the AUC(0-t) at 24 h in data set [22] stood at 1080 µM·h; in data set [26], 1150 µM·h. Besides, the solubility at 5 h in data set [23] is 83 µM (≈ 19.6 µg/mL).
One may read the IC50 as the midpoint of a concentration-inhibition curve. A high value points to a need for much substance. `CC(C)C#Cc1ccc(C(=O)NS(=O)(=O)c2ccccc2S(N)(=O)=O)cc1OCCC(F)(F)F`: the Activity result is “Non-toxic” with Rattus norvegicus [3], “Non-toxic” with Rattus norvegicus [4], “Toxic” in the data set with Rattus norvegicus [29] and “Non-toxic” with Rattus norvegicus [8]. In addition, the Cmax in [15] was determined as 320 µM; in [30], 170 µM; in [25] it was 300 µM; in [31] it was 190 µM. The figures for the AUC at 24 h in data set [28] and in [21] were 1600 µM·h and 3010 µM·h, respectively. The AUC(0-t) at 24 h turned out to be 3410 µM·h in data set [22] and 1260 µM·h in [32]. The Drug metabolism entry in [10] is “metabolite_not_detected”. The IC50 against Prostaglandin E synthase was over 2 µM.

Values taken from ChEMBL document CHEMBL3526126, “Amide hydrolysis of a novel chemical series of microsomal prostaglandin E synthase-1 inhibitors induces kidney toxicity in the rat” (Drug Metab Dispos, 2013).
